Measured values of several laboratories.
Each line is one published result; the experiments were not run side by side.
Target: Serine/threonine-protein kinase 33 (STK33, Homo sapiens, UniProt Q9BYT3)

| SMILES | assay | conditions | quantity | value |
| --- | --- | --- | --- | --- |
| Nc1ccc2ncnc(NCCc3ccc(Oc4ccccc4)cc3)c2c1 | enzyme activity, inhibitor, radiometric | 0.5 µM | remaining activity | 101% |
| Nc1ncc(-c2nc(N3CCOCC3)nc(N3CCOCC3)n2)c(C(F)F)n1 | binding, competition with immobilised ligand | 10 µM | remaining binding | 94% |
| COc1ncccc1-c1cnn2ccc(N3CCN(C(=O)OC(C)C)CC3)nc12 | binding, competition with immobilised ligand | 1 µM | remaining binding | 100% |
| Cn1cncc1[C@](O)(COc1ccc(C#N)cc1-c1ccc(OC(F)(F)F)cc1)c1ccc(C#N)cc1 | cell-free assay, competition with immobilised ligand | 1 µM | remaining binding | 74% |
| CCOC(=O)c1c(C)[nH]c(/C=C2\C(=O)Nc3ccccc32)c1C | enzyme activity, inhibitor, radiometric | 0.5 µM | remaining activity | 83.7% |
| Cn1cc(-c2cccc(N3CCc4c(sc5c4CC(C)(C)C5)C3=O)c2CO)cc(Nc2ccncn2)c1=O | enzyme activity, inhibitor | 1 µM | inhibition | 2% |
| N#CC1(c2ccccn2)CCN(Cc2cc(C(=O)O)c(=O)n3ccccc23)CC1 | cell-free assay, competition with immobilised ligand | 1 µM | remaining binding | 56% |
| Cn1cc(-c2cc(F)cc(N3CCn4c(cc5c4CCCC5)C3=O)c2CO)cc(Nc2ccc(N3CCN(C4COC4)CC3)cn2)c1=O | enzyme activity, inhibitor | 0.1 µM | inhibition | -5% |
| CC(C)(C)c1nc(-c2cccc(NS(=O)(=O)c3c(F)cccc3F)c2F)c(-c2ccnc(N)n2)s1 | enzyme activity, inhibitor, radiometric | 1 µM | remaining activity | 76% |
| COc1cc(Nc2ncc(F)c(Nc3ccc4c(n3)NC(=O)C(C)(C)O4)n2)cc(OC)c1OC | binding | 10 µM | inhibition | 85% |
| CC(C)(C)c1nc2c(s1)c1nc(N)ncc1c1ccc(NS(=O)(=O)c3c(F)cccc3F)c(F)c12 | enzyme activity, inhibitor, radiometric | 1 µM | remaining activity | 82% |
| Cc1nn(C)cc1-c1nc2c(N3CCN(Cc4ccc(Cl)cc4)CC3)c(Cl)cnc2[nH]1 | binding, competition with immobilised ligand | 1 µM | remaining binding | 100% |
